Bioassay records deposited in PubChem by Broad Institute.
Pf Dd2 inh: P. falciparum Dd2 growth inhibition; SYBR Green, 72 h; stronger effect = lower value; activity change, % at 10 µM; actives 2.3% (n = 94,000); AID 1159554; in the data active = activity change below about -80%; inconclusive = no clear call, values can overlap the other calls
GASC1 inh: blocks human GASC-1 (KDM4C) demethylase activity; Q9H3R0; GST-KDM4C 2-372, H3K9me3 peptide, LANCE TR-FRET; inhibition, % at 12.5 µM; actives 0.15% (n = 96,000); AID 720574;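 active = mean replicate inhibition above about 25%, with at least 55% of replicates also reaching it, limit read from the data, passing the limit was not always enough; inconclusive = only one of those two conditions met; inactive = neither condition met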
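System: N-terminal GST-fused human GASC-1 (KDM4C) fragment, residues 2-372 / Amount: 10 nM GST-KDM4C in enzyme reaction / Also added: H3K9me3 peptide with Fe(II)/2OG / Times: 30 min demethylation and 1 h detection at room temperature / Signal: LANCE TR-FRET / Read-out basis: Fall in 671/618 emission ratio as inhibition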
IDH1 R132H inh: inhibitors of human IDH1 R132H | O75874 | IDH1 R132H reductase, diaphorase/resazurin fluorescence, 60 min | inhibition, % at 10 µM | actives 0.18% (n = 70,000); in the data active = inhibition above about 34%; inconclusive = no clear call, values can overlap the other calls; inactive = below about 11%
Target sequence (O75874 whole entry R132H): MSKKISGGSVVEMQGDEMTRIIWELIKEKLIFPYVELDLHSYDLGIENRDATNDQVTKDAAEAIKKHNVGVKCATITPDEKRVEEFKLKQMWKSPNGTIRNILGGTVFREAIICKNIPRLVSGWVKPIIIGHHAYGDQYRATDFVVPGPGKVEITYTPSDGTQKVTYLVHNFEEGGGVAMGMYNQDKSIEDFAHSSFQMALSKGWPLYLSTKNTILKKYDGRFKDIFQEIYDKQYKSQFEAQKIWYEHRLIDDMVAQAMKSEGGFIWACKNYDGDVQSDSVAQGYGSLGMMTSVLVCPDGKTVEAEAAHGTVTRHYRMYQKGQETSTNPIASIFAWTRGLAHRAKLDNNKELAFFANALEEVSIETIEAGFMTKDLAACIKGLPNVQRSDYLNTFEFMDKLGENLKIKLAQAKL
T cruzi growth-1: T. cruzi proliferation inhibition. T. cruzi beta-gal in NIH3T3, GalScreen luminescence, 90 h. inhibition, % at 8.34 µM. actives 5.9% (n = 77,000). AID 624255;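 active = mean inhibition above about 93%, with at least 55% of replicates each passing it, limit read from the data, passing the limit was not always enough; inconclusive = only one of those two conditions holds; inactive = neither condition holds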
T cruzi growth-2: blocks T. cruzi growth in NIH3T3 host cells. inhibition, % at 8.35 µM. T. cruzi beta-gal in NIH3T3, GalScreen luminescence, 90 h. shares compounds with T cruzi growth-1. actives 72% (n = 5,600). AID 651739;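 active = mean replicate inhibition above about 95% and at least 55% of replicates individually reaching it, limit read from the data; inconclusive = only one of the two criteria is met; inactive = neither criterion is met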
T cruzi growth-3: Trypanosoma cruzi proliferation inhibition. shares compounds with T cruzi growth-1. T. cruzi beta-gal in NIH3T3, GalScreen luminescence, 90 h. inhibition, % at 2.09 µM. actives 21% (n = 5,600);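 active = mean inhibition above about 95%, with at least 55% of replicates also reaching it, limit read from the data; inconclusive = meets just one of the two conditions; inactive = meets neither condition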
NIH3T3 tox: kills mouse NIH/3T3 fibroblasts | shares compounds with T cruzi growth-1 | actives 14% (n = 5,600) | NIH/3T3 viability, CellTiter-Glo ATP luminescence, 90 h | cytotoxicity (signal decrease), % at 8.35 µM;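 active = mean signal decrease across replicates above about 35% based on untreated-well scatter, with enough replicates individually passing, limit read from the data; inconclusive = no rule stated though some were filed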
3T3 cytotox 2: NIH/3T3 (mouse) viability loss. shares compounds with T cruzi growth-1. NIH/3T3 viability, CellTiter-Glo ATP luminescence, 90 h. inhibition, % at 24.9 µM. actives 56% (n = 5,600). AID 651744;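 active = mean loss of cell viability signal at or above a set limit, and enough replicates individually reaching it; inconclusive = meets only the mean limit or only the replicate share; inactive = meets neither condition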
A number is an active result; . = inactive; ? = inconclusive; / = no result given. The list is not random: actives were taken first. Their share in the collection is about 5.8%.

SMILES | Pf Dd2 inh | GASC1 inh | IDH1 R132H inh | T cruzi growth-1 | T cruzi growth-2 | T cruzi growth-3 | NIH3T3 tox | 3T3 cytotox 2
C[C@@H]1CCCCO[C@H](CN(C)S(=O)(=O)c2ccc(Cl)cc2)[C@@H](C)CN([C@@H](C)CO)C(=O)c2cc(NC(=O)Nc3ccc(C(F)(F)F)cc3)ccc2O1 | -88 | . | / | ? | 106 | 110 | . | 34
OC[C@@H]1[C@H](c2ccc(-c3ccc(F)cc3)cc2)[C@@H]2CN(CCC(F)(F)F)CCCCN12 | . | . | / | ? | 105 | . | 40 | 105
C[C@@H]1CCCCO[C@@H](CN(C)C(=O)Nc2ccc(F)cc2)[C@@H](C)CN([C@@H](C)CO)C(=O)c2cc(NC(=O)Cc3ccccc3)ccc2O1 | . | . | . | / | / | / | / | /
COc1ccccc1-c1cnc2c(c1)C(=O)N([C@H](C)CO)C[C@@H](C)[C@H](CN(C)Cc1cccc(F)c1)O2 | . | . | . | . | / | / | / | /
O=C(C[C@H]1CC[C@H]2[C@@H](COC[C@@H](O)CN2Cc2ccc3c(c2)OCO3)O1)Nc1ccc(-c2ccccc2)cc1 | . | . | / | 113 | 99 | . | . | 69
CC(C)CC#Cc1ccc2c(c1)O[C@H](CN(C)CC1CC1)[C@H](C)CN([C@H](C)CO)S2(=O)=O | . | . | . | 105.4 | 108.5 | . | . | 105.8
O=C(Nc1ccc2c(c1)OCO2)N[C@@H]1CC[C@@H](CCNC(=O)C2CCC2)O[C@@H]1CO | . | . | . | / | / | / | / | /
CCCC#Cc1ccc2c(c1)O[C@H](CN(C)S(=O)(=O)c1cccc(F)c1)[C@@H](C)CN([C@H](C)CO)S2(=O)=O | . | . | . | 122 | 101 | 106 | . | 24
CCNC(=O)C[C@H]1CC[C@@H]2[C@H](COc3ccc(NS(=O)(=O)c4ccccc4C)cc3C(=O)N2C)O1 | . | . | / | . | / | / | / | /
CCCC#Cc1ccc([C@H]2[C@@H](CO)N3CCCCN(CC4CCOCC4)C[C@H]23)cc1 | . | . | / | 124.4 | . | . | . | 100.8
C[C@@H]1CCCCO[C@@H](CN(C)C(=O)Nc2ccc3c(c2)OCO3)[C@@H](C)CN([C@H](C)CO)C(=O)c2cc(NC(=O)CCCN(C)C)ccc2O1 | . | . | / | 110.7 | ? | . | . | .
CC(C)NC(=O)Nc1ccc2c(c1)C(=O)N([C@H](C)CO)C[C@H](C)[C@@H](CN(C)C(=O)Nc1ccc(C(F)(F)F)cc1)OCCCC[C@H](C)O2 | . | . | / | 97.6 | 97.8 | . | . | .
C[C@@H]1CCCCO[C@H](CN(C)S(=O)(=O)c2ccc(F)cc2)[C@H](C)CN([C@H](C)CO)C(=O)c2cc(NS(=O)(=O)c3ccc(Cl)cc3)ccc2O1 | . | . | . | 100.4 | 103.2 | 110.2 | . | .
CCC(=O)N1CC2(C1)CN(S(=O)(=O)c1ccccc1)[C@H](CO)c1[nH]c3cc(OC)ccc3c12 | . | . | / | / | / | / | / | /
C[C@H]1CN([C@@H](C)CO)S(=O)(=O)c2ccc(C#CCN(C)C)cc2O[C@@H]1CN(C)Cc1ccccc1F | . | . | . | 110 | 107 | . | . | 105
COc1ccc(S(=O)(=O)N(C)C[C@@H]2OCCCC[C@H](C)Oc3ccc(NC(=O)C4CCCCC4)cc3C(=O)N([C@H](C)CO)C[C@H]2C)cc1 | -86 | . | . | 99 | . | . | . | ?
O=S(=O)(c1ccccc1)N1CCCCN2[C@@H](CO)[C@@H](c3ccc(-c4ccccc4)cc3)[C@@H]2C1 | . | . | / | . | / | / | / | /
C[C@@H]1CCCCO[C@@H](CN(C)C(=O)c2ccccc2)[C@H](C)CN([C@@H](C)CO)C(=O)c2cc(NC(=O)CCCN(C)C)ccc2O1 | . | . | . | . | / | / | / | /
COc1ccccc1NC(=O)N[C@@H]1CC[C@H](CCn2cc(C3(O)CCCC3)nn2)O[C@@H]1CO | . | . | . | 109 | . | . | . | .
C[C@H](CO)N1C[C@H](C)[C@H](CN(C)Cc2ccc(Oc3ccccc3)cc2)Oc2ccc(NC(=O)Cc3ccccc3)cc2C1=O | . | . | . | ? | . | . | . | 102
COCCNC(=O)C[C@@H]1C[C@H]2c3cc(NC(=O)Nc4ccc(C(F)(F)F)cc4)ccc3O[C@H]2[C@H](CO)O1 | . | . | . | 123 | . | . | . | .
C[C@H]1CN([C@@H](C)CO)S(=O)(=O)c2ccc(C3=CCCCC3)cc2O[C@@H]1CN(C)C(=O)Cc1ccncc1 | . | . | . | 107 | 105 | . | . | .
